The text below walks through data of ChEMBL document CHEMBL3352259, “Benzimidazole--ibuprofen/mesalamine conjugates: potential candidates for multifactorial diseases” (Eur J Med Chem, 2015).

Data set [1] relates to Rattus norvegicus. Put plainly: Antiinflammatory activity against carrageenan-induced ip dosed Wistar rat paw edema model assessed as inhibition of edema administered 30 mins prior to carrageenan challenge measured after 60 mins. It is filed as functional. In short, it runs like this:
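Wistar rats (150-200 g, either sex), 150 µmol/kg i.p. 30 min before subplantar carrageenan; vehicle control 0.5% SCMC. Paw volume read at 0, 30, 60, 120, 180 min. % oedema inhibition = 100 − [(treated paw volume/control paw volume) × 100].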
(Carrageenan injected into the paw causes an acute inflammation.)

Data set [2] relates to Mus musculus. Put plainly: Immunomodulatory activity in albino mouse assessed as change in humoral antibody titre at 150 umol/kg, po for 7 days followed by sheep RBC challenge measured on day 14. The format is functional. In short, it runs like this: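 Albino mice, 6 per group, 150 µmol/kg p.o. for 7 days. On day 7, challenged i.p. with 0.1 mL sheep RBC suspension (about 1×10^8 cells per 0.1 mL, saline-washed). Retro-orbital blood taken on day 14, serum separated at 2500 rpm for 10 min, and antibody titre determined by microtitre haemagglutination. Mean ± SD.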

The test system of data set [3] is Mus musculus. Put plainly: Immunomodulatory activity in albino mouse assessed as change in carbon clearance index at 150 umol/kg, po for 5 days followed by carbon ink challenge. It is filed as functional. In short, it runs like this: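 Albino mice (18-22 g), 6 per group, 150 µmol/kg p.o. daily for 5 days (control 0.5% SCMC, 0.3 mL). Carbon ink suspension (10 µL/g) given via tail vein 48 h later. Retro-orbital blood at 3 and 15 min, 25 µL into 2 mL 0.1% Na2CO3, OD read. K = (ln OD1 − ln OD2)/12. Mean ± SD.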

For data set [4], the system named is Rattus norvegicus. Put plainly: Gastrointestinal toxicity in Wistar rat assessed as ulcer index at 150 umol/kg, po administered for 3 days measured on day 4 (reference value: 0.33 +/-0.20). The format is organism-based. Particulars: in vivo, 72 h.
Data set [5] deals with Rattus norvegicus. The experiment in a line: Antioxidant activity in Wistar rat assessed as catalase level measured per mg of protein at 150 umol/kg, po administered for 3 days measured on day 4 (reference value: 22.14 +/- 1.19 umol). It is filed as functional.
Data set [6] has as its system Rattus norvegicus. Put plainly: Antioxidant activity in Wistar rat assessed as thiobarbituric acid reactive substance level measured per mg of protein at 150 umol/kg, po administered for 3 days measured on day 4 (reference value: 3.72 +/- 00.23 nmol). It is filed as functional.
Data set [7] concerns Rattus norvegicus. Put plainly: Antioxidant activity in Wistar rat assessed as GSH level measured per 100 mg of protein at 150 umol/kg, po administered for 3 days measured on day 4 (reference value: 184.10 +/- 4.19 umol). The format is functional.

As to `COc1ccc2nc(C(C)c3ccc(CC(C)C)cc3)[nH]c2c1` (stereo not drawn), the “inhibition (INH)” value in the data set on Rattus norvegicus [1] was found to be 64.7%. Moreover, the Activity with Mus musculus [2] turned out to be 42.3%; in the data set on Mus musculus [3] it was 52.9%.

Take `COc1ccc2c(c1)c(CC(=O)O)c(C)n2C(=O)c1ccc(Cl)cc1` [INDOMETHACIN]: in the data set on Rattus norvegicus [4], the UI turned out to be 3.17. Also, the Activity turned out to be 7.79 µmol with Rattus norvegicus [5], 30.41 nmol with Rattus norvegicus [6] and 85.2 µmol in the data set with Rattus norvegicus [7].

For the molecule `CC(C)Cc1ccc(C(C)C(=O)Nc2nc3ccccc3[nH]2)cc1` (stereo not drawn), in the data set on Rattus norvegicus [1], the “inhibition (INH)” value came to 53.8%. The Activity in the data set with Mus musculus [2] was found to be 38.4%; with Mus musculus [3], 76.4%.

With `Cc1ccc2nc(NC(=O)C(C)c3ccc(CC(C)C)cc3)[nH]c2c1` (stereo not drawn), in the data set on Rattus norvegicus [1], the “inhibition (INH)” value turned out to be 54.1%. For the same molecule, the figures for the Activity with Mus musculus [2] and in the data set on Mus musculus [3] were 23.1% and 47.1%, respectively.

As to `Nc1ccc(O)c(C(=O)O)c1` [MESALAMINE], in the data set on Rattus norvegicus [1], the “inhibition (INH)” value came to 50%.

In the case of `c1ccc([C@H]2CN3CCSC3=N2)cc1` [LEVAMISOLE], the Activity stood at 65.3% in the data set with Mus musculus [2] and 88.2% in the data set on Mus musculus [3].

`Nc1ccc(O)c(C(=O)Nc2nc3ccc(C(=O)c4ccccc4)cc3[nH]2)c1`: the “inhibition (INH)” value in the data set on Rattus norvegicus [1] amounted to 52.1%. For the same molecule, the Activity with Mus musculus [2] is given as -26.9%; with Mus musculus [3], -17.6%.

For the molecule `Cc1ccc2nc(C(C)c3ccc(CC(C)C)cc3)[nH]c2c1` (stereo not drawn), the “inhibition (INH)” value in the data set on Rattus norvegicus [1] worked out at 58%. For the same molecule, the values for the Activity in the data set on Mus musculus [2] and in the data set on Mus musculus [3] were 38.4% and 70.5%, respectively.

For the molecule `Nc1ccc(O)c(C(=O)Nc2nc3ccc([N+](=O)[O-])cc3[nH]2)c1`, in the data set on Rattus norvegicus [1], the “inhibition (INH)” value turned out to be 36.9%. Also, the Activity in the data set with Mus musculus [2] was -50%; in the data set on Mus musculus [3], -41.1%; in the data set on Rattus norvegicus [5] it was 11.87 µmol; with Rattus norvegicus [6] it was 11.98 nmol; in the data set on Rattus norvegicus [7], 127.32 µmol. In the data set on Rattus norvegicus [4], the UI worked out at 0.4.

`Cc1ccc2nc(-c3cc(N)ccc3O)[nH]c2c1`: the “inhibition (INH)” value with Rattus norvegicus [1] worked out at 52.4%. Besides, the Activity is 42.3% in the data set on Mus musculus [2] and 58.8% in the data set on Mus musculus [3].

Turning to `CC(C)Cc1ccc(C(C)c2nc3ccc(C(=O)c4ccccc4)cc3[nH]2)cc1` (stereo not drawn), the “inhibition (INH)” value with Rattus norvegicus [1] was determined as 68.1%. The Activity in the data set with Mus musculus [2] was 61.5%; with Mus musculus [3] it was >100%; in the data set with Rattus norvegicus [5] it was 14.12 µmol; in the data set with Rattus norvegicus [6] it was 11.28 nmol; with Rattus norvegicus [7] it was 131.5 µmol. Also, the UI in the data set with Rattus norvegicus [4] amounted to 0.7.

On to `COc1ccc2nc(-c3cc(N)ccc3O)[nH]c2c1`, for which, in the data set on Rattus norvegicus [1], the “inhibition (INH)” value turned out to be 55.7%. In addition, the Activity is given as 46.2% with Mus musculus [2] and 70.5% with Mus musculus [3].

Consider `COc1ccc2nc(NC(=O)C(C)c3ccc(CC(C)C)cc3)[nH]c2c1` (stereo not drawn), for which the “inhibition (INH)” value in the data set on Rattus norvegicus [1] worked out at 55.3%. Also, the Activity with Mus musculus [2] was found to be 26.9%; with Mus musculus [3], 52.9%.

Regarding `Nc1ccc(O)c(-c2nc3ccccc3[nH]2)c1`, in the data set on Rattus norvegicus [1], the “inhibition (INH)” value was determined as 54.6%. Further, the Activity was 61.5% with Mus musculus [2]; >100% in the data set with Mus musculus [3]; 18.78 µmol in the data set on Rattus norvegicus [5]; 5.47 nmol with Rattus norvegicus [6]; 178.18 µmol in the data set on Rattus norvegicus [7]. Further, the UI in the data set with Rattus norvegicus [4] is 0.58.

`CC(C)Cc1ccc(C(C)C(=O)O)cc1` (stereo not drawn) [IBUPROFEN]: in the data set with Rattus norvegicus [1], the “inhibition (INH)” value was found to be 53.8%.

As to `Cc1ccc2nc(NC(=O)c3cc(N)ccc3O)[nH]c2c1`, the “inhibition (INH)” value in the data set with Rattus norvegicus [1] is listed as 48.8%. Further, the Activity in the data set with Mus musculus [2] was -38.4%; in the data set with Mus musculus [3] it was -35.2%.

As to `CC(C)Cc1ccc(C(C)C(=O)Nc2nc3ccc(C(=O)c4ccccc4)cc3[nH]2)cc1` (stereo not drawn), the “inhibition (INH)” value in the data set on Rattus norvegicus [1] came to 60.1%. Besides, the figures for the Activity in the data set with Mus musculus [2] and with Mus musculus [3] were 42.3% and 64.7%, respectively.

Take `CC(C)Cc1ccc(C(C)C(=O)Nc2nc3ccc([N+](=O)[O-])cc3[nH]2)cc1` (stereo not drawn): the “inhibition (INH)” value in the data set on Rattus norvegicus [1] was 34.3%. The values for the Activity in the data set with Mus musculus [2] and in the data set on Mus musculus [3] were 15.3% and 23.5%, respectively.

`Nc1ccc(O)c(C(=O)Nc2nc3ccccc3[nH]2)c1`: the “inhibition (INH)” value in the data set on Rattus norvegicus [1] is 50%. The values for the Activity with Mus musculus [2] and in the data set with Mus musculus [3] were -34.6% and -29.4%, respectively.

Regarding `CC(C)Cc1ccc(C(C)c2nc3ccc([N+](=O)[O-])cc3[nH]2)cc1` (stereo not drawn), the “inhibition (INH)” value in the data set on Rattus norvegicus [1] was found to be 38%. Moreover, the Activity with Mus musculus [2] was 19.2%; in the data set with Mus musculus [3] it was 29.4%.

As to `Nc1ccc(O)c(-c2nc3ccc(C(=O)c4ccccc4)cc3[nH]2)c1`, in the data set with Rattus norvegicus [1], the “inhibition (INH)” value was 62.6%. Also, the Activity with Mus musculus [2] was 69.2%; in the data set on Mus musculus [3], >100%; in the data set on Rattus norvegicus [5] it was 16.94 µmol; with Rattus norvegicus [6], 8.95 nmol; with Rattus norvegicus [7] it was 153.38 µmol. Further, in the data set on Rattus norvegicus [4], the UI is given as 1.1.

Consider `COc1ccc2nc(NC(=O)c3cc(N)ccc3O)[nH]c2c1`, for which the “inhibition (INH)” value in the data set on Rattus norvegicus [1] is given as 50%. The Activity in the data set on Mus musculus [2] is given as -34.6%; with Mus musculus [3], -29.4%.

With `CC(C)Cc1ccc(C(C)c2nc3ccccc3[nH]2)cc1` (stereo not drawn), the “inhibition (INH)” value in the data set with Rattus norvegicus [1] worked out at 57.1%. For the same molecule, the Activity in the data set with Mus musculus [2] is 57.6%; in the data set on Mus musculus [3], >100%; in the data set with Rattus norvegicus [5], 18.26 µmol; with Rattus norvegicus [6], 5.9 nmol; in the data set on Rattus norvegicus [7], 158.6 µmol. For the same molecule, the UI in the data set with Rattus norvegicus [4] stood at 0.92.

Consider `Nc1ccc(O)c(-c2nc3ccc([N+](=O)[O-])cc3[nH]2)c1`, for which the “inhibition (INH)” value in the data set with Rattus norvegicus [1] is 42.9%. Moreover, the Activity in the data set with Mus musculus [2] stood at 23%; in the data set on Mus musculus [3] it was 41.2%.
